≈ marks a conversion by molar mass, not a printed value. Calls of active or inactive are those of the source. No cut-off for these calls is given here.
Assays:
Staphylococcus aureus [1] = experiment: Antimicrobial activity against Staphylococcus aureus ATCC 25923 incubated for 24 hrs by NCCLS protocol based method; assay type: functional; conditions: ATCC 25923, 24 h
Method in brief: (§1)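 Two-fold serial broth microdilution in 96-well plates per NCCLS standards. MIC (µg/mL) taken as the lowest concentration giving complete growth inhibition. Berberine, chloromycin and norfloxacin were positive controls for bacteria; fluconazole for fungi.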

Proteus hauseri = experiment: Antimicrobial activity against Bacillus proteus ATCC13315 incubated for 24 hrs by NCCLS protocol based method; assay type: functional; conditions: ATCC13315, 24 h; method in brief: as §1
Bacillus subtilis = experiment: Antimicrobial activity against Bacillus subtilis ATCC 6633 incubated for 24 hrs by NCCLS protocol based method; assay type: functional; conditions: ATCC 6633, 24 h; method in brief: as §1
[2] = Antimicrobial activity against Eberthella typhosa ATCC 14028 incubated for 24 hrs by NCCLS protocol based method; assay type: functional; conditions: ATCC 14028, 24 h
Method in brief: (§2)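 Standard two-fold serial broth microdilution in 96-well plates per NCCLS; MIC (µg/mL) read as lowest concentration giving complete inhibition of microbial growth. Berberine, chloromycin and norfloxacin served as positive controls.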

Pseudomonas aeruginosa = experiment: Antimicrobial activity against Pseudomonas aeruginosa ATCC 27853 incubated for 24 hrs by NCCLS protocol based method; assay type: functional; conditions: ATCC 27853, 24 h; method in brief: as §1
Escherichia coli = experiment: Antimicrobial activity against Escherichia coli JM109 incubated for 24 hrs by NCCLS protocol based method; assay type: functional; conditions: JM109, 24 h; method in brief: as §1
[3] = Antimicrobial activity against Candida mycoderma ATCC 9888 incubated for 24 hrs by NCCLS protocol based method; assay type: functional, Candida vini; conditions: Kregervanrija fluxuum, ATCC 9888, 24 h
Candida albicans = experiment: Antimicrobial activity against Candida albicans ATCC 10231 incubated for 24 hrs by NCCLS protocol based method; conditions: ATCC 10231, 24 h
Cyberlindnera jadinii = experiment: Antimicrobial activity against Candida utilis ATCC 9950 incubated for 24 hrs by NCCLS protocol based method; assay type: functional; conditions: Williopsis jadinii, ATCC 9950, 24 h
Micrococcus luteus = experiment: Antimicrobial activity against Micrococcus luteus ATCC 4698 incubated for 24 hrs by NCCLS protocol based method; assay type: functional; conditions: ATCC 4698, 24 h; method in brief: as §1
Saccharomyces cerevisiae = experiment: Antimicrobial activity against beer yeast ATCC 9763 incubated for 24 hrs by NCCLS protocol based method; assay type: functional; conditions: ATCC 9763, 24 h
Staphylococcus aureus [4] = experiment: Antimicrobial activity against methicillin-resistant Staphylococcus aureus N315 incubated for 24 hrs by NCCLS protocol based method; assay type: functional; conditions: N315, 24 h; method in brief: as §2
Aspergillus flavus = experiment: Antimicrobial activity against Aspergillus flavus ATCC 204304 incubated for 24 hrs by NCCLS protocol based method; assay type: functional; conditions: ATCC 204304, 24 h
HepG2 [5] = experiment: Induction of ROS production in human HepG2 cells at 6.25 to 100 uM by DCFH-DA as probe based fluorescence microscopy; assay type: functional, cell-based
Method in brief: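 Intracellular ROS detected with the fluorescent probe DCFH-DA and imaged by fluorescence microscopy. Compounds tested at 6.25, 12.5, 25, 50 and 100 μM, with berberine for comparison.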

[6] = (§3) Cytotoxicity against human HepG2 cells assessed as cell viability at 6.25 to 100 ug/ml by MTT assay; assay type: cell-based; conditions: HepG2 cells, read-out: Activity
Method in brief: (§4)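 HepG2 cells exposed to compound up to 100 μg/mL. Viability read by colorimetric MTT assay with berberine as control. Mean of three parallels ± one standard deviation.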

Calf thymus DNA [7] = experiment: Binding affinity to calf thymus DNA by neutral red dye based UV-Visible spectroscopy; assay type: nucleic-acid assay; conditions: Bos taurus
Calf thymus DNA [8] = experiment: Binding affinity to calf thymus DNA by UV-Visible spectroscopy; assay type: nucleic-acid assay; conditions: Bos taurus
Method in brief: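 Calf thymus DNA held at a fixed concentration in Tris-HCl buffer pH 7.4, titrated with increasing compound. UV-vis absorption spectra recorded in 1.0 cm quartz cells, following the 260 nm DNA band. DNA concentration set from A260 using ε260 = 6600 L mol⁻¹ cm⁻¹ per phosphate. Purity confirmed by A260/A280 > 1.8.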

HepG2 [9] = experiment: as §3; assay type: cell-based; conditions: hepg2; method in brief: as §4

| SMILES | MIC (Staphylococcus aureus [1]) [µg/mL] | MIC (Proteus hauseri) [µg/mL] | MIC (Bacillus subtilis) [µg/mL] | MIC [2] [µg/mL] | MIC (Pseudomonas aeruginosa) [µg/mL] | MIC (Escherichia coli) [µg/mL] | MIC80 [3] [µg/mL] | MIC80 (Candida albicans) [µg/mL] | MIC80 (Cyberlindnera jadinii) [µg/mL] | MIC (Micrococcus luteus) [µg/mL] | MIC80 (Saccharomyces cerevisiae) [µg/mL] | MIC (Staphylococcus aureus [4]) [µg/mL] | MIC80 (Aspergillus flavus) [µg/mL] | Activity (HepG2 [5]) | viability [6] [%] | Activity (Calf thymus DNA [7]) | K (Calf thymus DNA [8]) [×10³ L/mol] | Activity (HepG2 [9]) |
| --- | --- | --- | --- | --- | --- | --- | --- | --- | --- | --- | --- | --- | --- | --- | --- | --- | --- | --- |
| CCCc1nccn1Cc1cc(OC)c(O)c2c[n+]3c(cc12)-c1cc2c(cc1CC3)OCO2.[Cl-] | 16 | 64 | 64 | 64 | 128 | 64 | 128 | 64 | 128 | 32 | 32 | 32 | 128 |  |  |  |  |  |
| COc1cc(Cn2ccnc2)c2cc3[n+](cc2c1O)CCc1cc2c(cc1-3)OCO2.[Cl-] | 32 | 64 | 8 | 1 | 64 | 32 | 128 | 64 | 32 | 16 | 32 | 32 | 64 | Active | > 87 | Active | 5.22 |  |
| COc1cc(Cn2cnc(C)c2)c2cc3[n+](cc2c1O)CCc1cc2c(cc1-3)OCO2.[Cl-] | 8 | 32 | 32 | 64 | 128 | 32 | 128 | 128 | 64 | 16 | 32 | 32 | 64 |  |  |  |  |  |
| CCCCCCCCCCCc1nccn1Cc1cc(OC)c(O)c2c[n+]3c(cc12)-c1cc2c(cc1CC3)OCO2.[Cl-] | 128 | 128 | 128 | 256 | 256 | 256 | 128 | 128 | 256 | 128 | 128 | 64 | 256 |  |  |  |  |  |
| CCCCCCCCCCCCCCCCCc1nccn1Cc1cc(OC)c(O)c2c[n+]3c(cc12)-c1cc2c(cc1CC3)OCO2.[Cl-] | 256 | 256 | 256 | 512 | 256 | 256 | 256 | 256 | 512 | 256 | 256 | 128 | 256 |  |  |  |  |  |
| COc1ccc2cc3[n+](cc2c1OC)CCc1cc2c(cc1-3)OCO2.[Cl-] [BERBERINE CHLORIDE] | 512 | 256 | 512 | 512 | 256 | 512 | 128 | 512 | 256 | 512 | 128 | 128 | 512 |  |  |  |  | Toxic |
| CCc1nc(C)cn1Cc1cc(OC)c(O)c2c[n+]3c(cc12)-c1cc2c(cc1CC3)OCO2.[Cl-] | 64 | 128 | 128 | 128 | 128 | 128 | 128 | 128 | 128 | 64 | 128 | 64 | 128 |  |  |  |  |  |
| CCn1cc(C(=O)O)c(=O)c2cc(F)c(N3CCNCC3)cc21 [NORFLOXACIN] | 2 (≈ 6.26 µM) | 4 (≈ 12.5 µM) | 1 (≈ 3.13 µM) | 4 (≈ 12.5 µM) | 2 (≈ 6.26 µM) | 16 (≈ 50.1 µM) |  |  |  | 2 (≈ 6.26 µM) |  | 8 (≈ 25.1 µM) |  |  |  |  |  |  |
| COc1cc(Cn2cc(C)nc2C)c2cc3[n+](cc2c1O)CCc1cc2c(cc1-3)OCO2.[Cl-] | 64 | 128 | 128 | 128 | 128 | 128 | 128 | 128 | 128 | 64 | 256 | 64 | 128 |  |  |  |  |  |
| CCCCc1nccn1Cc1cc(OC)c(O)c2c[n+]3c(cc12)-c1cc2c(cc1CC3)OCO2.[Cl-] | 32 | 128 | 64 | 128 | 128 | 128 | 256 | 64 | 256 | 32 | 64 | 32 | 64 |  |  |  |  |  |
| OC(Cn1cncn1)(Cn1cncn1)c1ccc(F)cc1F [FLUCONAZOLE] |  |  |  |  |  |  | 32 (≈ 104 µM) | 32 (≈ 104 µM) | 8 (≈ 26.1 µM) |  | 16 (≈ 52.2 µM) |  | 256 (≈ 836 µM) |  |  |  |  |  |
| CCc1nccn1Cc1cc(OC)c(O)c2c[n+]3c(cc12)-c1cc2c(cc1CC3)OCO2.[Cl-] | 8 | 64 | 32 | 64 | 64 | 32 | 256 | 64 | 64 | 16 | 16 | 16 | 128 |  |  |  |  |  |
| COc1cc(Cn2ccnc2C)c2cc3[n+](cc2c1O)CCc1cc2c(cc1-3)OCO2.[Cl-] | 16 | 64 | 64 | 32 | 64 | 32 | 128 | 64 | 32 | 16 | 16 | 32 | 32 |  |  |  |  |  |
